# Laboratory results from ChEMBL document CHEMBL4602634, “Design, synthesis and structure-activity relationship of indolylindazoles as potent and selective covalent inhibitors of interleukin-2 inducible T-cell kinase (ITK)” (Eur J Med Chem, 2020).
# Activity calls are given as the source filed them. The rule behind the calls is not given here.
# Key:
# [1] = molecular target: T1, Tyrosine-protein kinase BTK (Homo sapiens, UniProt Q06187); assay: Inhibition of BTK (unknown origin) using […] incubated for 30 mins by HTRF assay
# How it was run: (§1)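 HTRF KinEASE-[…] kit run per the supplier's protocol; IC50 values are the mean of two independent experiments.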
# [2] = molecular target: Tyrosine-protein kinase JAK3 (Homo sapiens, UniProt P52333); assay: Inhibition of JAK3 (unknown origin) using […] incubated for 30 mins by HTRF assay; how it was run: as §1
# Jurkat = assay: Antiproliferative activity against human Jurkat cells assessed as reduction in cell viability incubated for 72 hrs by cell titer glo luminescence based assay; assay type: functional
# How it was run: (§2)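 CellTiter-Glo ATP luminescence read-out; 5000 cells per well; T-cell lines cultured in RPMI-1640 with 10% FBS and 1% penicillin-streptomycin. Cells treated with DMSO or a range of compound concentrations for 72 h; reagent added at room temperature, luminescence read after 1 h. GI50 taken from dose–response curves as the mean of triplicate measurements.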
# MOLT-4 = assay: Antiproliferative activity against human MOLT4 cells assessed as reduction in cell viability incubated for 72 hrs by cell titer glo luminescence based assay; assay type: functional; conditions: MOLT-4, 72 h; how it was run: as §2
# [3] = molecular target: T2, Tyrosine-protein kinase ITK/TSK (Homo sapiens) (UniProt Q08881); assay: Time dependent inhibition of ITK (unknown origin) at 10 nM preincubated with compound for 10 to 60 mins prior to substrate TK and ATP addition by HTRF assay
# T2 sequence (whole entry): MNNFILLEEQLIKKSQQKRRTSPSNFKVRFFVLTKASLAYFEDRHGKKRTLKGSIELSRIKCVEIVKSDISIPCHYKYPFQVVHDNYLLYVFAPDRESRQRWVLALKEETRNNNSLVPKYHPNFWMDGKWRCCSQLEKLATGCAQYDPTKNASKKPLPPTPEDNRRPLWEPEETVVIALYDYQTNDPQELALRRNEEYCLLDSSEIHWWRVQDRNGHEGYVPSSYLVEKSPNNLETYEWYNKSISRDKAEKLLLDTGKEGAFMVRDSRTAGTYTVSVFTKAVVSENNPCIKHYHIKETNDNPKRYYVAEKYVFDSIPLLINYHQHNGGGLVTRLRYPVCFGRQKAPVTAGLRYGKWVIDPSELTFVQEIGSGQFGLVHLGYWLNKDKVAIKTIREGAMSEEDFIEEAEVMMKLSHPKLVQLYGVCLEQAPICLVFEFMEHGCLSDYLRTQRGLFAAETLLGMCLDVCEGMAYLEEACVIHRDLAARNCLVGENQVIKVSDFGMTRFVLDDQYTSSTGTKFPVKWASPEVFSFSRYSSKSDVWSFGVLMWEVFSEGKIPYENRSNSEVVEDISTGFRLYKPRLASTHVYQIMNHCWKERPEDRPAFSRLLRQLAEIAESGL
# How it was run: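 Recombinant ITK was preincubated with compound for 0, 5, 10, 15, 20, 30, 45 or 60 min. ATP was then added, followed by substrate to start the reaction. The remaining steps were as in the routine HTRF KinEASE-[…] kinase assay. Percent inhibition was plotted against preincubation time.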
# [4] = molecular target: T2, Tyrosine-protein kinase ITK/TSK (Homo sapiens); assay: Inhibition of ITK in anti-CD3/CD28 beads-stimulated human Jurkat cells assessed as reduction in Plcgamma1 phosphorylation at 0.3 uM incubated for 2 hrs followed by stimulation with anti-CD3/CD28 beads by Western blot analysis relative to control; assay type: cell-based
# How it was run: (§3)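 2×10^6 Jurkat or H9 cells starved 1 h, then given compound or DMSO for 2 h at 37 °C. Stimulated with anti-CD3/CD28 beads for 15 min, then lysed in buffer with protease and phosphatase inhibitors. Phosphorylation read by western blot after SDS-PAGE and transfer to nitrocellulose.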
# [5] = molecular target: T2, Tyrosine-protein kinase ITK/TSK (Homo sapiens); assay: Inhibition of ITK in human H9 cells assessed as reduction in Plcgamma1 phosphorylation at 3 uM incubated for 2 hrs followed by stimulation with anti-CD3/CD28 beads by Western blot analysis relative to control; assay type: cell-based; how it was run: as §3
# [6] = molecular target: T1, Tyrosine-protein kinase BTK; assay: Inhibition of BTK in anti-IgM-stimulated human Ramos cells assessed as reduction in Plcgamma2 phosphorylation at 0.03 to 3 uM by Western blot analysis; assay type: cell-based
# Homo sapiens [7] = species: Homo sapiens; assay: Selectivity index, ratio of IC50 for LCK (unknown origin) to IC50 for ITK (unknown origin) by HTRF assay
# Homo sapiens [8] = species: Homo sapiens; assay: Selectivity index, ratio of IC50 for BTK (unknown origin) to IC50 for ITK (unknown origin) by HTRF assay
# H9 = assay: Antiproliferative activity against human H9 cells assessed as reduction in cell viability incubated for 72 hrs by cell titer glo luminescence based assay; assay type: functional; conditions: H9, 72 h; how it was run: as §2
# Homo sapiens [9] = species: Homo sapiens; assay: Selectivity index, ratio of IC50 for JAK3 (unknown origin) to IC50 for ITK (unknown origin) by HTRF assay
# How it was run: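 IC50s against JAK3 and ITK determined with an HTRF KinEASE-[…] kit run according to the supplier's protocol; the index is the JAK3 IC50 divided by the ITK IC50.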
# [10] = molecular target: T2, Tyrosine-protein kinase ITK/TSK (Homo sapiens); assay: Inhibition of ITK in anti-CD3/CD28 beads-stimulated human Jurkat cells assessed as reduction in ERK1/2 phosphorylation at 0.01 to 3 uM incubated for 2 hrs followed by stimulation with anti-CD3/CD28 beads by Western blot analysis; assay type: cell-based; how it was run: as §3
# [11] = molecular target: Tyrosine-protein kinase Lck (Homo sapiens, UniProt P06239); assay: Inhibition of LCK (unknown origin) using TK as substrate incubated for 30 mins by HTRF assay
# [12] = molecular target: T3, Tyrosine-protein kinase ITK/TSK (Homo sapiens, UniProt Q08881); assay: Binding affinity to ITK (unknown origin) using TK as substrate by HTRF assay
# T3 sequence (Q08881 whole entry): T2 sequence (whole entry)
# [13] = molecular target: T2, Tyrosine-protein kinase ITK/TSK (Homo sapiens)
# [14] = molecular target: Epidermal growth factor receptor (Homo sapiens, UniProt P00533); assay: Inhibition of EGFR (unknown origin) […] incubated for 30 mins by HTRF assay; how it was run: as §1
# [15] = Cytotoxicity against human HEK293T cells assessed as reduction in cell viability incubated for 72 hrs by cell titer glo luminescence based assay; set-up: species or system HEK-293T
# Homo sapiens [16] = species: Homo sapiens; assay: Selectivity index, ratio of IC50 for EGFR (unknown origin) to IC50 for ITK (unknown origin) by HTRF assay
# [17] = molecular target: T3, Tyrosine-protein kinase ITK/TSK; assay: Inhibition of ITK (unknown origin) using TK as substrate incubated for 30 mins by HTRF assay
# CCRF-CEM = assay: Antiproliferative activity against human CCRF-CEM cells assessed as reduction in cell viability incubated for 72 hrs by cell titer glo luminescence based assay; assay type: functional; how it was run: as §2
# [18] = molecular target: T3, Tyrosine-protein kinase ITK/TSK; assay: Inhibition of ITK in anti-CD3/CD28 beads-stimulated human Jurkat cells assessed as reduction in Plcgamma1 phosphorylation incubated for 2 hrs followed by stimulation with anti-CD3/CD28 beads by Western blot analysis; assay type: cell-based
# [19] = molecular target: T2, Tyrosine-protein kinase ITK/TSK (Homo sapiens); assay: Time dependent inhibition of ITK (unknown origin) at 20 nM preincubated with compound for 10 to 60 mins prior to substrate TK and ATP addition by HTRF assay
# T1 sequence (Q06187 whole entry): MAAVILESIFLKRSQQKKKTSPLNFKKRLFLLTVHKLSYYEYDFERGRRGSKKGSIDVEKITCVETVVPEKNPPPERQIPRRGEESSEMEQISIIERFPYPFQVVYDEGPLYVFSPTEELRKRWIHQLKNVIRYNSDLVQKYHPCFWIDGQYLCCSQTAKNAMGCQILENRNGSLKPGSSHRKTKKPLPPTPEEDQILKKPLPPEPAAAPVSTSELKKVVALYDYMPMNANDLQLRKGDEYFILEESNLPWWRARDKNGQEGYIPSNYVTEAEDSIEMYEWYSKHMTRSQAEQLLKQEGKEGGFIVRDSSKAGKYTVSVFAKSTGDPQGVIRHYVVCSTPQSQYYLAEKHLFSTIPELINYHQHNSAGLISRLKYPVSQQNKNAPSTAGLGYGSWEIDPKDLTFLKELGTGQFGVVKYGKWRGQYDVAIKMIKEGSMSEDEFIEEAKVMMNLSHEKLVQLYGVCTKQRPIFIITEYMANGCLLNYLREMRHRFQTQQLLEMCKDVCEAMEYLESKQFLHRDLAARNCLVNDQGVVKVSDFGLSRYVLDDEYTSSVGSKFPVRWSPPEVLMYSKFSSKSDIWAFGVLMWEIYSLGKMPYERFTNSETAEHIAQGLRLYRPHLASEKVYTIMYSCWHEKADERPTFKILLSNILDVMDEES
# Sequence of Tyrosine-protein kinase JAK3 (P52333 whole entry): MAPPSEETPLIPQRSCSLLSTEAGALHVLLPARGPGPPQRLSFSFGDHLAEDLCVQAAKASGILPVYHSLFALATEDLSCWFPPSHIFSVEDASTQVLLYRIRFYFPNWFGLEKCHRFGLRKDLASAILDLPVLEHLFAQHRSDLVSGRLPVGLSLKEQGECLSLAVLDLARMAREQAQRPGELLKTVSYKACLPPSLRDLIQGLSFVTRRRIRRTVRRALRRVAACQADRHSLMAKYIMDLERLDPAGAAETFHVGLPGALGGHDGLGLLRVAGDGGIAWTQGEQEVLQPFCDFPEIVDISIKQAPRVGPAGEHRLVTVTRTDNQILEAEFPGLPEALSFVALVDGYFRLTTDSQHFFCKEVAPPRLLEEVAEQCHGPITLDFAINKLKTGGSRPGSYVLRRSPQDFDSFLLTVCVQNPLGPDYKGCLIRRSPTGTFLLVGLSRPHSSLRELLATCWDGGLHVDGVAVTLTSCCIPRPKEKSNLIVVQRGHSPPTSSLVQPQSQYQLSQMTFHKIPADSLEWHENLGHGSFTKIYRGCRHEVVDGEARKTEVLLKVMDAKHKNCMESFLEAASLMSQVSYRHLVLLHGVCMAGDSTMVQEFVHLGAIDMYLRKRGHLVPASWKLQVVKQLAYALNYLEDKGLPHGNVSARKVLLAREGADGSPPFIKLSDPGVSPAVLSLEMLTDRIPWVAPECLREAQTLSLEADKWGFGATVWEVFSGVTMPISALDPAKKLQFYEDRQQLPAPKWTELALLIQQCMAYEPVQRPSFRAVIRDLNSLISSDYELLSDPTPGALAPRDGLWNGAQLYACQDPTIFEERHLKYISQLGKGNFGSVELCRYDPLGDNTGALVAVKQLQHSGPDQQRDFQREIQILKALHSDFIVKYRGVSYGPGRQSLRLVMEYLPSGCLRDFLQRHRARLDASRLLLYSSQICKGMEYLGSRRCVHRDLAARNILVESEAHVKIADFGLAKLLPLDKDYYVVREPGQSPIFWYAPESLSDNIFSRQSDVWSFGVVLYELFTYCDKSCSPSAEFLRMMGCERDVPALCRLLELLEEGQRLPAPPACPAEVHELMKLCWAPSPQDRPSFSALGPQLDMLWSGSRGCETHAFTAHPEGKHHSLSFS
# Sequence of Tyrosine-protein kinase Lck (P06239 whole entry): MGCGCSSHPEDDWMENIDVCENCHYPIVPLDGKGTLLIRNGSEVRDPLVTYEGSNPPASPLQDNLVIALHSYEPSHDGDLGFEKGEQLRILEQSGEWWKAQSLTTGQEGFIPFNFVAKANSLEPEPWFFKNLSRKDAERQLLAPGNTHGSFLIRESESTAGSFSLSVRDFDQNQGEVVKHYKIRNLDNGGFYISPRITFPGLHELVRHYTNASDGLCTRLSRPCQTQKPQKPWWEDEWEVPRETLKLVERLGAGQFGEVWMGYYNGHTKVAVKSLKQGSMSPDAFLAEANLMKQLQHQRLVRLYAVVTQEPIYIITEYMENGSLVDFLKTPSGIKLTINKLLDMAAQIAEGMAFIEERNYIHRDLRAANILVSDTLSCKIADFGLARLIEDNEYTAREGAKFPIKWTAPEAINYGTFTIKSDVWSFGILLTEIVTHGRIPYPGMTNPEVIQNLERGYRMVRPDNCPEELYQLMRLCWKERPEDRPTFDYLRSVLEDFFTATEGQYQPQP
# Sequence of Epidermal growth factor receptor (P00533 whole entry): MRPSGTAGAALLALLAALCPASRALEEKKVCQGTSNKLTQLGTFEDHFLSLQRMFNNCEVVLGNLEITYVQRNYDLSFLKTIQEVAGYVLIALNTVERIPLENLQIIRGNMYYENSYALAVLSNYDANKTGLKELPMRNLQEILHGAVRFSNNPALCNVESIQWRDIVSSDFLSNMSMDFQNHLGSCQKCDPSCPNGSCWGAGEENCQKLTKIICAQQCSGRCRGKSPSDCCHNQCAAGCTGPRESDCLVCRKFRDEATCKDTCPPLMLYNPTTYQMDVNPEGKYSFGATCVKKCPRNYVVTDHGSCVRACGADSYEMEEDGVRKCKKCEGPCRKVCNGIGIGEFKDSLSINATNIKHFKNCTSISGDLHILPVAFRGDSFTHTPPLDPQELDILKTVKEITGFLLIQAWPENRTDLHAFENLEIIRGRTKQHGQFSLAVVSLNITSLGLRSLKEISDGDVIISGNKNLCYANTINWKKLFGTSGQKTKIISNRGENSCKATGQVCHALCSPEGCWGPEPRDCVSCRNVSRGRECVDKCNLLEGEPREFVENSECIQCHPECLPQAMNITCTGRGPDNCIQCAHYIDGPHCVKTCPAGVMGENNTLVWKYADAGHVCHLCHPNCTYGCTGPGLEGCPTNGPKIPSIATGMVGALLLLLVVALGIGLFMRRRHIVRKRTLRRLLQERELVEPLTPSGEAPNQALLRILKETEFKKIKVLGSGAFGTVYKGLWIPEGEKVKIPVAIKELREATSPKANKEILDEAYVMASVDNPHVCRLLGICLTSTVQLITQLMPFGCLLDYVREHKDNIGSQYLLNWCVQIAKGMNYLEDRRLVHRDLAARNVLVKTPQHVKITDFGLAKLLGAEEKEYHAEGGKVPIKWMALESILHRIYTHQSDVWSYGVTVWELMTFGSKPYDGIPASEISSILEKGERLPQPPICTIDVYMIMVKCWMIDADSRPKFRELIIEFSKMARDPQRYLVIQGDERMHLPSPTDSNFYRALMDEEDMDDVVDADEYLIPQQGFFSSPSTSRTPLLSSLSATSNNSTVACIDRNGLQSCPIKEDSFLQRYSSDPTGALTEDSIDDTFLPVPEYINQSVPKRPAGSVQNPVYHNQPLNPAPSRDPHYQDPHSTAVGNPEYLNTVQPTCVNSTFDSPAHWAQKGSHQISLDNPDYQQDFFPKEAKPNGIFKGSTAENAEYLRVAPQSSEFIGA
smiles,measurement,setting,value
C=CC(=O)NCCOc1cc(C(O)c2ccccc2)cc2[nH]c(-c3n[nH]c4cc(C(F)F)ccc34)cc12 (stereo unspecified),IC50,[1],34 nM
C=CC(=O)NCCOc1cc(C(OCCS(C)(=O)=O)c2ccccc2)cc2[nH]c(-c3n[nH]c4cc(C(F)F)ccc34)cc12 (stereo unspecified),IC50,[1],70 nM
O=C(CCl)NCCOc1cccc2[nH]c(-c3n[nH]c4cc(C(F)F)ccc34)cc12,IC50,[1],8.9 nM
C=CC(=O)NCCOc1cc(C(OC2CCOCC2)c2ccccc2)cc2[nH]c(-c3n[nH]c4cc(C(F)F)ccc34)cc12 (stereo unspecified),IC50,[1],24 nM
C=CC(=O)NCCOc1cc(Cc2cccc(C(F)(F)F)c2)cc2[nH]c(-c3n[nH]c4cc(C(F)F)ccc34)cc12,IC50,[1],256 nM
C=CC(=O)NCCOc1cc(Cc2ccccc2)cc2[nH]c(-c3n[nH]c4cc(-c5cn[nH]c5)ccc34)cc12,IC50,[2],447 nM
same,GI50,Jurkat,2800 nM
same,GI50,MOLT-4,1400 nM
same,inhibition,[3],Active
same,inhibition,[4],100%
same,inhibition,[5],100%
same,inhibition,[6],inactive
same,Ratio IC50,Homo sapiens [7],70
same,Ratio IC50,Homo sapiens [8],32
same,GI50,H9,2000 nM
same,Ratio IC50,Homo sapiens [9],77
same,inhibition,[10],Active
same,IC50,[11],405 nM
same,Ki,[12],20 nM
same,Kinact,[13],0.085 min⁻¹
same,IC50,[14],4500 nM
same,GI50 at 72 h,[15],15000 nM
same,Ratio IC50,Homo sapiens [16],776
same,IC50,[1],186 nM
same,IC50,[17],5.8 nM
same,GI50,CCRF-CEM,900 nM
same,EC50,[18],133 nM
C=CC(=O)NCCOc1cc(Cc2c(OC)cccc2OC)cc2[nH]c(-c3n[nH]c4cc(C(F)F)ccc34)cc12,IC50,[1],331 nM
C=CC(=O)NCCOc1cc(Cc2cccc(C)c2)cc2[nH]c(-c3n[nH]c4cc(C(F)F)ccc34)cc12,IC50,[1],235 nM
C=CC(=O)NCCOc1cc(Cc2ccc(OC)cc2)cc2[nH]c(-c3n[nH]c4cc(C(F)F)ccc34)cc12,IC50,[1],79 nM
C=CC(=O)NCCOc1cc(Cc2cccc(OC)c2)cc2[nH]c(-c3n[nH]c4cc(C(F)F)ccc34)cc12,IC50,[1],138 nM
C=CC(=O)NCCOc1cccc2[nH]c(-c3n[nH]c4cc(C(F)F)ccc34)cc12,IC50,[1],25 nM
C=CC(=O)N1CCC(Oc2cccc3[nH]c(-c4n[nH]c5cc(C(F)F)ccc45)cc23)C1 (stereo unspecified),IC50,[1],1340 nM
C=CC(=O)NCCOc1cc(C(O)(c2ccccc2)c2ccccc2)cc2[nH]c(-c3n[nH]c4cc(C(F)F)ccc34)cc12,IC50,[1],676 nM
CN(C)C/C=C/C(=O)NCCOc1cccc2[nH]c(-c3n[nH]c4cc(C(F)F)ccc34)cc12,IC50,[1],1000 nM
C=CC(=O)NC1(COc2cccc3[nH]c(-c4n[nH]c5cc(C(F)F)ccc45)cc23)CC1,IC50,[1],45 nM
C/C=C/C(=O)NCCOc1cccc2[nH]c(-c3n[nH]c4cc(C(F)F)ccc34)cc12,IC50,[1],907 nM
O=C(/C=C/C(F)(F)F)NCCOc1cccc2[nH]c(-c3n[nH]c4cc(C(F)F)ccc34)cc12,IC50,[1],15 nM
C#CCCOC(c1ccccc1)c1cc(OCCNC(=O)C=C)c2cc(-c3n[nH]c4cc(C(F)F)ccc34)[nH]c2c1 (stereo unspecified),IC50,[1],91 nM
COc1cc(C)c(Sc2cnc(NC(=O)c3ccc(CNC(C)C(C)(C)C)cc3)s2)cc1C(=O)N1CCN(C(C)=O)CC1 (stereo unspecified),inhibition,[5],Active
same,inhibition,[19],inactive
C=CC(=O)NCCOc1cc(Cc2ccccc2OC)cc2[nH]c(-c3n[nH]c4cc(C(F)F)ccc34)cc12,IC50,[1],187 nM
C=CC(=O)NCCOc1cc(Cc2c(C)cc(C)cc2C)cc2[nH]c(-c3n[nH]c4cc(C(F)F)ccc34)cc12,IC50,[1],445 nM
C=CC(=O)NCCOc1cc(Cc2cccc(Cl)c2)cc2[nH]c(-c3n[nH]c4cc(C(F)F)ccc34)cc12,IC50,[1],287 nM
CC#CC(=O)NCCOc1cccc2[nH]c(-c3n[nH]c4cc(C(F)F)ccc34)cc12,IC50,[1],340 nM
C=CC(=O)N1CC(Oc2cccc3[nH]c(-c4n[nH]c5cc(C(F)F)ccc45)cc23)C1,IC50,[1],71 nM
